From ChEMBL document CHEMBL1136304, “Synthesis and structure-activity relationships of thieno[2,3-d]pyrimidine-2,4-dione derivatives as potent GnRH receptor antagonists” (Bioorg Med Chem Lett, 2003)

Test system: not listed separately
Assay: pKa value was determined
Format: physicochemical
Conditions: not given

With `CONC(=O)Nc1ccc(-c2sc3c(c2CN(C)Cc2ccccc2)c(=O)n(-c2ccccc2)c(=O)n3Cc2c(F)cccc2F)cc1` [SUFUGOLIX] as the compound, how does the pKa read?
The pKa was 5.

Test system: not listed separately
Assay: Partition coefficient (logP)
Format: physicochemical
Conditions: octanol/water

With `CONC(=O)Nc1ccc(-c2sc3c(c2CN(C)Cc2ccccc2)c(=O)n(-c2ccccc2)c(=O)n3Cc2c(F)cccc2F)cc1` [SUFUGOLIX] as the compound, how does the logP read?
The logP was 6.5.

Target: T1, Gonadotropin-releasing hormone receptor (Homo sapiens, UniProt P30968)
T1 sequence (P30968 whole entry): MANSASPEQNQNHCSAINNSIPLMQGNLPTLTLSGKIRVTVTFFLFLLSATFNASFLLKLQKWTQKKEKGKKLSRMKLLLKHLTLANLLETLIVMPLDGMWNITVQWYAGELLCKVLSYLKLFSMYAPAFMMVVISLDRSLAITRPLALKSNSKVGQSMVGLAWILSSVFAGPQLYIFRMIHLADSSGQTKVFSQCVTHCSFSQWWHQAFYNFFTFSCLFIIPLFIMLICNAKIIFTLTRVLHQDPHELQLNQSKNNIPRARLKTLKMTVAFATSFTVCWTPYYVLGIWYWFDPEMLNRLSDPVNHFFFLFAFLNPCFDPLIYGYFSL
Assay: Binding affinity towards human gonadotropin-releasing hormone receptor
Conditions: not given
Method in brief: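 Cloned human GnRH receptor stably expressed in HEK293 cells, binding measured in a 96-well filtration format. Results expressed as Ki. Key compounds were run in 3–8 independent experiments.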

Which Ki does the source give for `CN(C)Cc1c(-c2ccc([N+](=O)[O-])cc2)sc2c1c(=O)n(-c1ccccc1)c(=O)n2Cc1c(F)cccc1F` here?
The Ki was 640 nM.

With `CC(C)CNc1ccc(-c2sc3c(c2CN(C)Cc2ccccc2)c(=O)n(-c2ccccc2)c(=O)n3Cc2c(F)cccc2F)cc1` as the compound, how does the Ki read?
Its Ki is 17 nM.

For `CN(Cc1ccccc1)Cc1c(-c2ccc(N(C)C)cc2)sc2c1c(=O)n(-c1ccccc1)c(=O)n2Cc1c(F)cccc1F`, which Ki is on record?
The Ki was 61 nM.

Which Ki does the source give for `CN(Cc1ccccc1)Cc1c(-c2ccc(NC(=O)CN)cc2)sc2c1c(=O)n(-c1ccccc1)c(=O)n2Cc1c(F)cccc1F` here?
Its Ki is 150 nM.

Which Ki does the source give for `CCCCN(C)Cc1c(-c2ccc([N+](=O)[O-])cc2)sc2c1c(=O)n(-c1ccccc1)c(=O)n2Cc1c(F)cccc1F` here?
The Ki was 270 nM.

Which Ki does the source give for `CN(CCc1ccccc1)Cc1c(-c2ccc([N+](=O)[O-])cc2)sc2c1c(=O)n(-c1ccccc1)c(=O)n2Cc1c(F)cccc1F` here?
The Ki was 170 nM.

For `CN(Cc1ccccc1)Cc1c(-c2ccc(NC(=O)C(F)(F)F)cc2)sc2c1c(=O)n(-c1ccccc1)c(=O)n2Cc1c(F)cccc1F`, which Ki is on record?
Its Ki is 16 nM.

For `COCCN(C)Cc1c(-c2ccc([N+](=O)[O-])cc2)sc2c1c(=O)n(-c1ccccc1)c(=O)n2Cc1c(F)cccc1F`, which Ki is on record?
Its Ki is 170 nM.

Which Ki does the source give for `CC(C)Nc1ccc(-c2sc3c(c2CN(C)Cc2ccccc2)c(=O)n(-c2ccccc2)c(=O)n3Cc2c(F)cccc2F)cc1` here?
Its Ki is 88 nM.

With `CN(Cc1ccccc1)Cc1c(-c2ccc([N+](=O)[O-])cc2)sc2c1c(=O)n(-c1ccccc1)c(=O)n2Cc1c(F)cccc1F` as the compound, how does the Ki read?
The Ki was 180 nM.

Which Ki does the source give for `CCN(CC)CCN(C)Cc1c(-c2ccc([N+](=O)[O-])cc2)sc2c1c(=O)n(-c1ccccc1)c(=O)n2Cc1c(F)cccc1F` here?
Its Ki is 76 nM.

With `CC(C)CC(N)C(=O)Nc1ccc(-c2sc3c(c2CN(C)Cc2ccccc2)c(=O)n(-c2ccccc2)c(=O)n3Cc2c(F)cccc2F)cc1` (single isomer, unassigned) as the compound, how does the Ki read?
The Ki was 58 nM.

With `CC(C)C(=O)Nc1ccc(-c2sc3c(c2CN(C)Cc2ccccc2)c(=O)n(-c2ccccc2)c(=O)n3Cc2c(F)cccc2F)cc1` as the compound, how does the Ki read?
The Ki was 2.9 nM.

For `CC(=O)Nc1ccc(-c2sc3c(c2CN(C)Cc2ccccc2)c(=O)n(-c2ccccc2)c(=O)n3Cc2c(F)cccc2F)cc1`, which Ki is on record?
Its Ki is 4.1 nM.

With `C[C@H](N)C(=O)Nc1ccc(-c2sc3c(c2CN(C)Cc2ccccc2)c(=O)n(-c2ccccc2)c(=O)n3Cc2c(F)cccc2F)cc1` as the compound, how does the Ki read?
Its Ki is 43 nM.

With `CN(Cc1ccccc1)Cc1c(-c2ccc(N)cc2)sc2c1c(=O)n(-c1ccccc1)c(=O)n2Cc1c(F)cccc1F` as the compound, how does the Ki read?
The Ki was 36 nM.

With `CN(Cc1ccccn1)Cc1c(-c2ccc([N+](=O)[O-])cc2)sc2c1c(=O)n(-c1ccccc1)c(=O)n2Cc1c(F)cccc1F` as the compound, how does the Ki read?
The Ki was 9 nM.

For `CCNc1ccc(-c2sc3c(c2CN(C)Cc2ccccc2)c(=O)n(-c2ccccc2)c(=O)n3Cc2c(F)cccc2F)cc1`, which Ki is on record?
Its Ki is 11 nM.

Which Ki does the source give for `O=c1c2c(CN3CCNCC3)c(-c3ccc([N+](=O)[O-])cc3)sc2n(Cc2c(F)cccc2F)c(=O)n1-c1ccccc1` here?
Its Ki is 460 nM.

With `CN(CCc1ccccn1)Cc1c(-c2ccc([N+](=O)[O-])cc2)sc2c1c(=O)n(-c1ccccc1)c(=O)n2Cc1c(F)cccc1F` as the compound, how does the Ki read?
The Ki was 0.6 nM.

For `CN(Cc1ccccc1)Cc1c(-c2ccc(NC(=O)CCCN)cc2)sc2c1c(=O)n(-c1ccccc1)c(=O)n2Cc1c(F)cccc1F`, which Ki is on record?
Its Ki is 300 nM.

For `CN(Cc1ccccc1)Cc1c(-c2ccc(NC(=O)CCN)cc2)sc2c1c(=O)n(-c1ccccc1)c(=O)n2Cc1c(F)cccc1F`, which Ki is on record?
Its Ki is 360 nM.

Target: T2, Gonadotropin-releasing hormone receptor (Rattus norvegicus, UniProt P30969)
T2 sequence (P30969 whole entry): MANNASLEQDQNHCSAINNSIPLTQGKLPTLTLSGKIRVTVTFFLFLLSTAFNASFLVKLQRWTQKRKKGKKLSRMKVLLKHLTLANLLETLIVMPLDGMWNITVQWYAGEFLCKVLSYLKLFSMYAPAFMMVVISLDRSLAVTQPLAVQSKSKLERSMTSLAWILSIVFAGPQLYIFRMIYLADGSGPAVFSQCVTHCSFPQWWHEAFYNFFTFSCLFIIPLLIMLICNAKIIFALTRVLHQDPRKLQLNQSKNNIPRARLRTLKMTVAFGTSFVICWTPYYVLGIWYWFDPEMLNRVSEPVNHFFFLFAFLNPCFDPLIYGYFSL
Assay: Binding affinity towards rat Gonadotropin-releasing hormone receptor
Conditions: not given

With `Cc1cc(-c2c(OCC[C@@H]3CCN3)c3cc(C(=O)Nc4ccncn4)c(Cl)cc3[nH]c2=O)cc(C)c1C` as the compound, how does the IC50 read?
Its IC50 is 4 nM.
